A selection: hits, their analogues and other compounds. The true share with any hit is near 3.7%.
hERG rescue: compounds protecting human hERG from proarrhythmic drug block | Q12809 | CHO-hERG, FluxOR thallium flux, dofetilide IC70 present | activation (rescue from dofetilide block), less the hit threshold, % at 10 µM | 310,000 tested, 0.51% active | AID 1511;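 active = activation above the mean of controls blocked by dofetilide plus 5 SD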;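 note: thallium influx through hERG after potassium depolarization seen as dye fluorescence rise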
KCNQ1 act: potentiates or activates the human KCNQ1 potassium channel. P51787. CHO-K1 KCNQ1, thallium flux FluxOR fluorescence; stronger effect = higher value. 310,000 tested, 0.35% active. AID 2648. B-score at 10 µM;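 active = fluorescence ratio B-score, a plate-corrected score, at least three library SD, with initial intensity B-score within 5 SD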
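assay system = CHO-K1 cells stably expressing KCNQ1 | medium = assay buffer, equal DMSO in all wells | timing = 37 °C overnight plating, 90-min dark dye load, 20-min compound pretreatment | measured by = kinetic FluxOR thallium fluorescence, 10-s 1-Hz baseline, 110-s post-stimulus read | measure = fluorescence change relative to baseline, converted to B score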
Kir21 inh: inhibitors of mouse Kir2.1 inward-rectifier potassium channel; 310,000 tested, 0.85% active; B-score at 10 µM; P35561; HEK293-Kir2.1, FluxOR thallium flux fluorescence; stronger effect = lower value;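 active = fluorescence ratio B-score at or below minus 3 SD of library scores, with starting-brightness B-score within 2 SD, cut at about -4.2 in these data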;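 note: channel flux triggered by added potassium and thallium sulfate stimulus; B-score of peak minus minimum fluorescence over baseline after thallium stimulus; more negative B-score means stronger Kir2.1 block with less thallium influx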
KCNK3 inh: human KCNK3 channel inhibition, primary screen; 340,000 tested, 0.84% active; CHO-KCNK3 thallium flux, FluxOR fluorescence; stronger effect = lower value; B-score at 10 µM;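 active = B-score under library mean minus 4 SD, starting fluorescence ratio at most library mean plus 5 SD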;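 note: more negative B-score means stronger inhibition of thallium flux through KCNK3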
KCNQ1 inh: blocks the human KCNQ1 potassium channel; P51787; CHO-K1 KCNQ1, FluxOR thallium flux fluorescence; stronger effect = higher value; B-score at 10 µM; 310,000 tested, 1.3% active; AID 2642;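 active = compounds whose thallium flux B-score, printed positive for inhibition, exceeds three library SD while starting fluorescence stays within three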;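 note: channel opened by potassium depolarization with thallium stimulus after 20 min compound exposure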
KCNK9 block: blocks the human KCNK9 two-pore domain potassium channel; B-score at 10 µM; 310,000 tested, 1.2% active; AID 488922; HEK293 KCNK9, FluxOR thallium flux fluorescence; stronger effect = lower value; Q9NPC2;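 active = ratio B-score over 3 SD below the library mean, with starting fluorescence within 5 SD of its mean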;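 note: negative B-score means less thallium flux so channel inhibition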
Target sequence (Q9NPC2 whole entry, looked up, the tested form may be a part): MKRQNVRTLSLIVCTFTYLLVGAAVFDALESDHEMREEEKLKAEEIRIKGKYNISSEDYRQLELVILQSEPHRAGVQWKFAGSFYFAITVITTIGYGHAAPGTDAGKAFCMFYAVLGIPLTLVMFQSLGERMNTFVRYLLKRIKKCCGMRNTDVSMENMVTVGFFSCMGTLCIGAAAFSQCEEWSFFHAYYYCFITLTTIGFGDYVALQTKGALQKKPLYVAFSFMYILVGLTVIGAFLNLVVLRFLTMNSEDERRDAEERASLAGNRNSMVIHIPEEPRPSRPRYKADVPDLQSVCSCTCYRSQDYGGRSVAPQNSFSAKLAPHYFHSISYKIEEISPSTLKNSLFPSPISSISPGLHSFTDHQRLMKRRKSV
KCNK9 inh conf: confirmation of human KCNK9 potassium channel inhibitors; AID 492992; inhibition, % at 10 µM; HEK293 KCNK9 cells, FluxOR thallium flux fluorescence; shares compounds with KCNK9 block; 4,900 tested, 43% active;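 active = thallium signal inhibited by more than 5 SD of the compound-free buffer control wells, on both duplicate plates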
Kir21 sel: tests whether KCNK9 modulators also affect mouse Kir2.1; 4,900 tested, 4% active; Kir2.1 cells, FluxOR thallium flux fluorescence; inhibition, % at 10 µM; AID 492993; shares compounds with KCNK9 block;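 active = thallium signal drop more than 5 SD beyond the mean of the no-compound control wells, seen in both duplicate plates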;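 note: signal is fluorescence rise after thallium addition divided by baseline fluorescence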
KCNK9 uninduced: second counter-screen for KCNK9 modulators: effect in non-induced cells; shares compounds with KCNK9 block; non-induced KCNK9-HEK293, FluxOR thallium flux; 4,900 tested, 40% active; AID 492997; inhibition, % at 10 µM;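 active = thallium signal drop beyond 5 SD of the untreated control mean, on both duplicate plates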
A number is an active result.

Screening O=C(c1cc2cc(F)ccc2[nH]1)N1CCN(c2cccc(Cl)c2)CC1 returned hERG rescue inactive, KCNQ1 act inactive, Kir21 inh inactive, KCNK3 inh inactive, KCNQ1 inh inactive, KCNK9 block inactive, KCNK9 inh conf inactive, Kir21 sel inactive and KCNK9 uninduced inactive.
For COc1nc(SC)nc(Cl)c1Cc1ccc(OC(C)C)cc1 the results were hERG rescue inactive, KCNQ1 act inactive, Kir21 inh inactive, KCNK3 inh inactive, KCNQ1 inh inactive, KCNK9 block inactive, KCNK9 inh conf inactive, Kir21 sel inactive and KCNK9 uninduced 26%.
Cc1ccc(-c2nn(-c3ccccc3)cc2CO)cc1 was read as hERG rescue inactive, KCNQ1 act inactive, Kir21 inh inactive, KCNK3 inh inactive, KCNQ1 inh inactive and KCNK9 block inactive.
`O=C(NCc1ccccc1)[C@]1(C(F)(F)F)C[C@H](CCc2ccccc2)CCCO1` gave hERG rescue inactive, KCNQ1 act inactive, Kir21 inh inactive, KCNK3 inh inactive, KCNQ1 inh inactive, KCNK9 block inactive, KCNK9 inh conf inactive, Kir21 sel inactive and KCNK9 uninduced inactive.
CCOc1cccc(-c2c(C(=O)N/N=C/c3c(F)cccc3Cl)nnn2-c2nonc2N)c1 was read as hERG rescue inactive, KCNQ1 act inactive, Kir21 inh inactive, KCNK3 inh inactive, KCNQ1 inh inactive, KCNK9 block -9.44, KCNK9 inh conf inactive, Kir21 sel inactive and KCNK9 uninduced inactive.
COc1ccc(S(=O)(=O)N2CCCCC2)cc1NC(=O)c1cccc(S(=O)(=O)N2CCOCC2)c1 was read as KCNK3 inh inactive.
Screening C/C(=N\Nc1nc2ccccc2s1)c1ccc(Br)s1 returned hERG rescue inactive, KCNQ1 act 10, Kir21 inh inactive, KCNK3 inh inactive, KCNQ1 inh inactive, KCNK9 block inactive, KCNK9 inh conf inactive, Kir21 sel inactive and KCNK9 uninduced inactive.
COc1ccc(CNC(=O)COC(=O)c2ccc(C)c(S(=O)(=O)N3CCOCC3)c2)cc1 was read as KCNK3 inh inactive.
Screening O=C(NC12CC3CC(CC(C3)C1)C2)c1ccc(-c2ccccc2Cl)o1 returned hERG rescue inactive, KCNQ1 act inactive, Kir21 inh inactive, KCNK3 inh inactive, KCNQ1 inh inactive, KCNK9 block inactive, KCNK9 inh conf inactive, Kir21 sel inactive and KCNK9 uninduced inactive.
CC(NC(=O)c1ccccc1)c1nnc(SCC(=O)Nc2nnc(C3CC3)s2)n1C (stereo unspecified) was read as hERG rescue inactive, KCNQ1 act inactive, Kir21 inh inactive, KCNK3 inh inactive, KCNQ1 inh inactive and KCNK9 block inactive.
Screening Oc1ccc(Cl)cc1Cc1cc(Cl)ccc1O returned hERG rescue inactive, KCNQ1 act inactive, Kir21 inh -6, KCNK3 inh inactive, KCNQ1 inh inactive, KCNK9 block -14, KCNK9 inh conf 58%, Kir21 sel inactive and KCNK9 uninduced 35%.
`O=C(c1sc2ccccc2c1Cl)N1CCN(c2ccccc2F)CC1` gave hERG rescue inactive, KCNQ1 act inactive, Kir21 inh inactive, KCNK3 inh inactive, KCNQ1 inh inactive, KCNK9 block inactive, KCNK9 inh conf inactive, Kir21 sel inactive and KCNK9 uninduced inactive.
CC(=O)c1cccc(NC(=O)CN2CCc3cc4c(cc3C2C)OCCCO4)c1 (stereo unspecified) was read as hERG rescue inactive, KCNQ1 act inactive, Kir21 inh inactive, KCNK3 inh inactive, KCNQ1 inh inactive, KCNK9 block inactive, KCNK9 inh conf inactive, Kir21 sel inactive and KCNK9 uninduced inactive.
Screening COc1ccccc1/C=C(/CC(=O)NCc1ccccc1)c1nc2ccccc2s1 returned hERG rescue inactive, KCNQ1 act inactive, Kir21 inh inactive, KCNK3 inh inactive, KCNQ1 inh inactive, KCNK9 block -9.68, KCNK9 inh conf 70.5%, Kir21 sel inactive and KCNK9 uninduced inactive.
Screening CCCn1c(=O)c(C(=O)Nc2cccc(C)n2)c(O)c2ccccc21 returned hERG rescue inactive, KCNQ1 act inactive, Kir21 inh inactive, KCNK3 inh inactive, KCNQ1 inh inactive, KCNK9 block -10, KCNK9 inh conf inactive, Kir21 sel inactive and KCNK9 uninduced 29%.
Screening CC1(C)C2CCC1(CS(=O)(=O)NCc1ccc(C(F)(F)F)cc1)C(=O)C2 (stereo unspecified) returned hERG rescue inactive, KCNQ1 act inactive, Kir21 inh inactive, KCNK3 inh inactive, KCNQ1 inh inactive and KCNK9 block inactive.
Screening O=C(Cc1ccc(Cl)cc1)Nc1cccc(C(=O)Nc2ccccc2C(=O)O)c1 returned hERG rescue inactive, KCNQ1 act inactive, Kir21 inh inactive, KCNK3 inh inactive, KCNQ1 inh inactive and KCNK9 block inactive.
`N=Nc1c(O)n(CC(=O)Nc2ccccc2)c2ccccc12` gave hERG rescue inactive, KCNQ1 act inactive, Kir21 inh inactive, KCNK3 inh inactive, KCNQ1 inh inactive and KCNK9 block inactive.
For O=C(N/N=C/c1cn(-c2ccccc2)nc1-c1cc2ccccc2o1)c1ccncc1 the results were hERG rescue inactive, KCNQ1 act inactive, Kir21 inh inactive, KCNK3 inh inactive, KCNQ1 inh inactive and KCNK9 block inactive.
O=C(NCCN1CCOCC1)c1cc(-c2ccc(Br)cc2)on1 was read as hERG rescue inactive, KCNQ1 act inactive, Kir21 inh inactive, KCNK3 inh inactive, KCNQ1 inh inactive, KCNK9 block -11.9, KCNK9 inh conf inactive, Kir21 sel inactive and KCNK9 uninduced inactive.
Screening Cn1nc(-c2ccc(Cl)cc2)c2cc(C(=O)N3CCCC3)sc21 returned hERG rescue inactive, KCNQ1 act inactive, Kir21 inh inactive, KCNK3 inh inactive, KCNQ1 inh inactive and KCNK9 block inactive.
For O=C(Nc1ccc(CN2CCOCC2)cc1)c1ccc(-c2cccc(Cl)c2)o1 the results were hERG rescue inactive, KCNQ1 act inactive, Kir21 inh inactive, KCNK3 inh inactive, KCNQ1 inh inactive and KCNK9 block inactive.
